From ChEMBL document CHEMBL4396890, “Synthesis, Biological Evaluation, Structure-Activity Relationship, and Mechanism of Action Studies of Quinoline-Metronidazole Derivatives Against Experimental Visceral Leishmaniasis” (J Med Chem, 2019)
Calls of active or inactive are those of the source. The rule behind the calls is not given here.

Columns and labels:
[1] = test system: Leishmania donovani; test: Induction of apoptosis in Leishmania donovani MHOM/IN/80/Dd8 promastigotes assessed as early apoptotic cells at 50 uM measured after 24 hrs by Annexin V-FITC/propidium iodide staining based assay (reference value: 6.91%); assay type: functional
[2] = Tmax in BALB/c mouse at 50 mg/kg, po administered via gavage by LC-MS/MS analysis; assay type: ADME, organism-based; conditions: in vivo
[3] = test system: Leishmania donovani; test: Induction of mitochondrial potential loss in Leishmania donovani MHOM/IN/80/Dd8 promastigotes assessed as shift in red to green fluorescence at 50 uM after 48 hrs by JC1 dye-based flow cytometry (reference value: 7.37%); assay type: functional
Outline: (§1)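 Exponential-phase promastigotes were incubated with 50 μM compound for 6−48 h, or 0.1% DMSO vehicle. CCCP (50 μM) served as positive control. After JC-1 staining, the red-to-green fluorescence shift was measured by flow cytometry.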

[4] = Cmax in BALB/c mouse at 50 mg/kg, po administered via gavage by LC-MS/MS analysis; assay type: ADME, organism-based; parameters: dose 50 mg/kg, route oral; conditions: in vivo
[5] = test system: Leishmania donovani; test: (§2) Induction of apoptosis in Leishmania donovani MHOM/IN/80/Dd8 promastigotes assessed as increase in meta-caspase activity at 50 uM using BOC-GRR-AMC as substrate preincubated for 1 hr followed by substrate addition and measured after 2 hrs in presence of meta-caspase inhibitor antipain by fluorometric assay; assay type: functional, organism-based
Outline: (§3)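 Log-phase promastigotes were pretreated for 1 h with antipain (1 μM) or zVAD-fmk (100 μM), then exposed to 50 μM compound or 0.1% DMSO. Metacaspase activity in lysates was read with fluorogenic BOC-GRR-AMC and expressed as RFU per mg protein.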

[6] = test system: Leishmania donovani; test: as §2, with “of caspase” for “of meta-caspase”, “inhibitor zVAD-fmk” for “inhibitor antipain”; assay type: functional, organism-based; outline: as §3
[7] = AUC (0 to infinity) in BALB/c mouse at 50 mg/kg, po administered via gavage by LC-MS/MS analysis; assay type: ADME, organism-based; parameters: dose 50 mg/kg, time infinity, route oral; conditions: in vivo
[8] = test system: Leishmania donovani; test: Induction of mitochondrial membrane disruption in Leishmania donovani MHOM/IN/80/Dd8 promastigotes assessed as reduction in intracellular ATP level at 50 uM measured after 6 to 48 hrs by luciferase-based assay relative to control; assay type: functional
Outline: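 Promastigotes were incubated with 0.1% DMSO or 50 μM compound for 6−48 h. Cytosolic ATP was quantified by bioluminescence assay. At least 3 independent experiments in duplicate.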

[9] = test system: Leishmania donovani; test: Induction of reactive oxygen species generation in Leishmania donovani MHOM/IN/80/Dd8 promastigotes at 50 uM measured after 48 hrs by H2DCFDA probe-based flow cytometry (reference value: 7%); assay type: functional
[10] = test system: Leishmania donovani; test: Induction of nitric oxide generation in Leishmania donovani MHOM/IN/80/Dd8 promastigotes assessed as increase in fluorescence at 50 uM measured after 6 hrs by DAF-2DA dye-based flow cytometry relative to control; assay type: functional
Outline: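 Log-phase promastigotes exposed to 50 μM for 6–18 h, vehicle control 0.1% DMSO, then labelled with 40 μM DAF-2DA. Fluorescence (GMFC) read by flow cytometry and expressed as fold change over vehicle. At least 3 independent experiments in duplicate.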

[11] = test system: Leishmania donovani; test: Induction of reactive oxygen species generation in Leishmania donovani MHOM/IN/80/Dd8 promastigotes at 50 uM measured after 12 hrs by H2DCFDA probe-based flow cytometry (reference value: 7%); assay type: functional
[12] = Apparent volume of distribution in BALB/c mouse at 50 mg/kg, po administered via gavage by LC-MS/MS analysis; assay type: ADME, organism-based; conditions: in vivo
[13] = test system: Leishmania donovani; test: Antileishmanial activity against Leishmania donovani MHOM/IN/80/Dd8 amastigotes harboring luciferase reporter gene infected in mouse J774 cells assessed as stimulation of host immunity by measuring change in TNFalpha level at 50 uM after 48 hrs by ELISA; assay type: functional, organism-based
Outline: (§4)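 Infected J774 macrophages (24 h infection) were treated with 50 μM compound for 48 h. Culture supernatants were assayed by ELISA for TNF-α and IL-12 (Th1) and for TGF-β and IL-10 (Th2), compared with infected untreated cells.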

[14] = test system: Leishmania donovani; test: Induction of apoptosis in Leishmania donovani MHOM/IN/80/Dd8 promastigotes assessed as late apoptotic cells at 50 uM measured after 12 hrs by Annexin V-FITC/propidium iodide staining based assay (reference value: 0.02%); assay type: functional
[15] = test system: Leishmania donovani; test: Induction of mitochondrial membrane disruption in Leishmania donovani MHOM/IN/80/Dd8 promastigotes assessed as increase in cytochrome c release from mitochondria to cytosol at 50 uM measured after 6 to 48 hrs by immunoblot analysis; assay type: functional, organism-based
Outline: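 Promastigotes were treated with 50 μM compound for 6−48 h, or 0.1% DMSO for 48 h. Mitochondrial and cytosolic fractions were immunoblotted for cytochrome c, with COX-IV and β-tubulin as fraction loading controls.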

[16] = test system: Leishmania donovani; test: Induction of morphological changes in Leishmania donovani MHOM/IN/80/Dd8 promastigotes assessed as appearance of round shape parasite at 50 uM after 48 hrs by bright field microscopic analysis; assay type: functional, organism-based
[17] = test system: Leishmania donovani; test: Induction of apoptosis in Leishmania donovani MHOM/IN/80/Dd8 promastigotes assessed as late apoptotic cells at 50 uM measured after 24 hrs by Annexin V-FITC/propidium iodide staining based assay (reference value: 0.02%); assay type: functional
[18] = test system: Leishmania donovani; test: Induction of apoptosis in Leishmania donovani MHOM/IN/80/Dd8 promastigotes assessed as late apoptotic cells at 50 uM measured after 24 hrs by Annexin V-FITC/propidium iodide staining based assay (reference value: 0.46%); assay type: functional
[19] = test system: Leishmania donovani; test: Induction of apoptosis in Leishmania donovani MHOM/IN/80/Dd8 promastigotes assessed as late apoptotic cells at 50 uM measured after 48 hrs by Annexin V-FITC/propidium iodide staining based assay (reference value: 0.46%); assay type: functional
[20] = test system: Leishmania donovani; test: Antileishmanial activity against Leishmania donovani MHOM/IN/80/Dd8 promastigotes infected in BALB/c mouse assessed as reduction in parasite load in liver at 25 mg/kg, ip administered once daily for 5 days measured 7 days post dose by giemsa staining-based assay relative to control; assay type: functional; parameters: scale not given: the % may be the effect or the level left
Outline: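 Hamster-passaged strain was transformed to promastigotes. Stationary-phase cells (2 × 10^7 in 0.2 mL PBS) were injected into the tail vein of BALB/c mice. From day 15 post-infection, mice received compound ip in 8% DMSO in PBS for 5 consecutive days, 5 mice per group. Mice were killed day 7 post-treatment. Liver and spleen burden was read from Giemsa-stained stamp smears as LDU.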

[21] = test system: Leishmania donovani; test: Induction of mitochondrial potential loss in Leishmania donovani MHOM/IN/80/Dd8 promastigotes assessed as shift in red to green fluorescence at 50 uM after 24 hrs by JC1 dye-based flow cytometry (reference value: 7.37%); assay type: functional; outline: as §1
[22] = AUC (0 to 48 hrs) in BALB/c mouse at 50 mg/kg, po administered via gavage by LC-MS/MS analysis; assay type: ADME, organism-based; parameters: time < 48 hr, dose 50 mg/kg, route oral; conditions: in vivo
[23] = test system: Leishmania donovani; test: Antileishmanial activity against Leishmania donovani MHOM/IN/80/Dd8 amastigotes harboring luciferase reporter gene infected in mouse J774 cells assessed as stimulation of host immunity by measuring change in IL12 level at 50 uM after 48 hrs by ELISA; assay type: functional, organism-based; outline: as §4
[24] = test system: Leishmania donovani; test: Induction of apoptosis in Leishmania donovani MHOM/IN/80/Dd8 promastigotes assessed as early apoptotic cells at 50 uM measured after 48 hrs by Annexin V-FITC/propidium iodide staining based assay (reference value: 6.91%); assay type: functional
[25] = Elimination rate constant in BALB/c mouse at 50 mg/kg, po administered via gavage by LC-MS/MS analysis; assay type: ADME, organism-based; conditions: in vivo

For `Cc1cc(-c2ccc(OCCn3c([N+](=O)[O-])cnc3C)cc2)nc2ccccc12`, the Activity [1] was 4.04%, the Tmax [2] was 45 min and the Activity [3] was 68.76%. For the same compound, the Cmax [4] was 6860 ng/mL, the inhibition [5] was “inactive” and the inhibition [6] was “Active”. It also gave an AUC(0-inf) [7] of 18200 ng·h/mL, an Imax [8] greater than 67% and an Activity [9] of 58.2%. For the same compound, the “fold change (FC)” value [10] was 1.75, the Activity [11] was 31.61% and the “Vd(app)” value [12] was 15.98 L/kg. The Activity [13] was “inactive”, the Activity [14] was 1.43% and the Activity [15] was “Active”. The Activity [16] was “Active”, the Activity [17] was 10.04% and the Activity [18] was 48.14%. It also gave an Activity [19] of 44.11%, an Activity [20] greater than 62% and an Activity [21] of 54.18%. The AUC(0-t) at 48 h [22] was 18200 ng·h/mL, the Activity [23] was “inactive” and the Activity [24] was 18.07%. For the same compound, the k el [25] was 4.72e-05 s⁻¹.
